Experimental data from different studies.
Compare with care: the assays were run in different laboratories.
Target: Mitogen-activated protein kinase kinase kinase 13 (MAP3K13, Homo sapiens, UniProt O43283)
Sequence (O43283 1-966, as in one of the studies): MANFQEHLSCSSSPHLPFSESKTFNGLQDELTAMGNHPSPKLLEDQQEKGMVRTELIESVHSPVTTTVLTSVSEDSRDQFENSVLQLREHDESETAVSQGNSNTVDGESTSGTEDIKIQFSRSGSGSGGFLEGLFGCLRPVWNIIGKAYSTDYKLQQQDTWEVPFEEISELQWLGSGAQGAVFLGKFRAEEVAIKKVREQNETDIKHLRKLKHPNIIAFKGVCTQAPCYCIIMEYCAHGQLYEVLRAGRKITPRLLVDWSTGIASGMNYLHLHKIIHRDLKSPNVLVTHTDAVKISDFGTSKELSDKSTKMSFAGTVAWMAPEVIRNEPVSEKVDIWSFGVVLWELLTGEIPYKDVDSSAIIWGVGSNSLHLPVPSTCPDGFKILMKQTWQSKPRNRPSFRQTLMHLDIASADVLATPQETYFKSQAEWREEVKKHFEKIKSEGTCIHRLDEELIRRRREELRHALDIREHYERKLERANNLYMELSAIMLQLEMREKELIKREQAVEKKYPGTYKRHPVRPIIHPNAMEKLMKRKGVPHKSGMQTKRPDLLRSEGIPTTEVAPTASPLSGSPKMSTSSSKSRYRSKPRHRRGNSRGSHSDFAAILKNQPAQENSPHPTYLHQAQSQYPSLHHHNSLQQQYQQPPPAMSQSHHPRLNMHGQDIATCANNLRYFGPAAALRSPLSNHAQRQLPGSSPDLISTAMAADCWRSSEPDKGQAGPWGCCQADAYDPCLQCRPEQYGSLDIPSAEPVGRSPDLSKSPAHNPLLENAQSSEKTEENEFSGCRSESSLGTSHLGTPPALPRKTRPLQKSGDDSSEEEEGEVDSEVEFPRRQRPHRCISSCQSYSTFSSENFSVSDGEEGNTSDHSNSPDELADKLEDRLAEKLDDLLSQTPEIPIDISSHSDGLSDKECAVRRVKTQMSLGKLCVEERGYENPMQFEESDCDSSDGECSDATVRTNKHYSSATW

| SMILES | effect on | technique | concentration | remaining binding |
| --- | --- | --- | --- | --- |
| O=C(NCC1CCOCC1)c1n[nH]cc1NC(=O)c1c(F)cccc1F | binding | competition with immobilised ligand | 1 µM | 84% |
| O=C(c1ccc(Nc2ncc(Cl)c(-c3ccc(Cl)s3)n2)cc1)N1CCC(N2CCCC2)CC1 | binding | competition with immobilised ligand | 1 µM | 48% |
| Cc1c(C(=O)O)cc(-c2ccc(C3CCNCC3)cc2)c2ccc(-c3ccc(C(F)(F)F)cc3)cc12 | binding | competition with immobilised ligand | 1 µM | 100% |
| c1cncc(-c2cccc(Nc3nccc(NC4CCCCC4)n3)c2)c1 | binding | competition with immobilised ligand | 10 µM | 83% |
| COc1ccc2c(c1)O[C@H](c1ccc(OC)c(OC)c1)C[C@@H]2NC(=O)C1(c2ccc3c(c2)OC(F)(F)O3)CC1 | cell-free assay | competition with immobilised ligand | 1 µM | 91% |
| O=C(NCCCN1CCOCC1)c1ccc(Nc2ncc(Cl)c(-c3ccc(Cl)s3)n2)cc1 | binding | competition with immobilised ligand | 1 µM | 92% |
| O=C(NC[C@@H]1[C@H]2CN(C(=O)OCc3cc(C(F)(F)F)cc(C(F)(F)F)c3)C[C@@H]12)c1ccc2[nH]nnc2c1 | cell-free assay | competition with immobilised ligand | 1 µM | 86% |
| CN(CCCC(F)(F)F)c1nccc(-c2cnn3ncccc23)n1 | binding | – | 1 µM | 100% |
| C[C@H](NC(=O)c1cnc2n1[C@](C)(Cc1ccc(C#N)cc1)C(=O)N2c1cc(Cl)c(F)c(Cl)c1)C(=O)NC1(c2ccccn2)CC1 | cell-free assay | competition with immobilised ligand | 1 µM | 100% |
| O=C(c1ccc(Nc2nccc(-c3cc4ccccc4s3)n2)cc1)N1CCC(N2CCCC2)CC1 | binding | competition with immobilised ligand | 1 µM | 68% |
| COc1ccnn2ncc(-c3ccnc(N(C)C)n3)c12 | binding | – | 1 µM | 21% |
| CO[C@@H](C)c1c(Nc2ccc([C@H](N(C)C(=O)C3CCS(=O)(=O)CC3)C(F)(F)F)cc2)cnc2cc(Cl)nn12 | cell-free assay | competition with immobilised ligand | 1 µM | 78% |
| C[C@H]1CCN(c2nccc(-c3cnn4ncccc34)n2)C1 | binding | – | 1 µM | 62% |
| FC(F)(F)Oc1cccc(-c2cnc3ccc(-c4ccncc4)nn23)c1 | cell-free assay | competition with immobilised ligand | 5 µM | 83% |
| Cc1cnn2ncc(-c3ccnc(N(C)C)n3)c2c1 | binding | – | 1 µM | 70% |
| O=C(O)[C@@H]1[C@@H](Cn2nnc3ccccc3c2=O)CC[C@H]1C(=O)c1ccc(OCCC2CCOCC2)cc1 | cell-free assay | competition with immobilised ligand | 1 µM | 70% |
| N[C@@H]1CCN(c2nccc(-c3cnn4ncccc34)n2)C1 | binding | – | 1 µM | 100% |
| Nc1ncc2c(n1)-c1c([nH]c3ccc(C#CC4CC4)cc13)CCCC2 | binding | competition with immobilised ligand | 1 µM | 61% |
| CN(C)c1nccc(-c2cnc3ncccn23)n1 | binding | – | 1 µM | 76% |
| COc1cnc(Nc2cccc(S(N)(=O)=O)c2)nc1N1CCN(c2ccccc2)C(=O)C1 | binding | competition with immobilised ligand | 1 µM | 100% |
